Test results: ChEMBL document CHEMBL1148152, “Syncarpamide, a new antiplasmodial (+)-norepinephrine derivative from Zanthoxylum syncarpum” (J Nat Prod, 2004)
The source made the active and inactive calls. The rule behind the calls is not given here.

Tests used:
Staphylococcus aureus [1] = test: Antibacterial activity against Staphylococcus aureus ATCC 6535 by antimicrobial susceptibility test; assay type: functional, organism-based
Outline: (§1)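 Modified 96-well microplate broth assay run on purified compounds, giving IC50 and MIC values, against ATCC strains C. albicans 90028, C. neoformans 90113, and S. aureus 6535 and 33591. Amphotericin B and rifampin served as positive controls, with DMSO as the negative control.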

Plasmodium falciparum [2] = test: Antiplasmodial activity against Plasmodium falciparum W2; assay type: functional, organism-based
Staphylococcus aureus [3] = test: Antibacterial activity against Staphylococcus aureus ATCC 33591 by antimicrobial susceptibility test; assay type: functional, organism-based; outline: as §1
Plasmodium falciparum [4] = test: Antiplasmodial activity against Plasmodium falciparum D6; assay type: functional, organism-based
Cryptococcus neoformans = test: […] activity against Cryptococcus neoformans ATCC 90113 by antimicrobial susceptibility test; assay type: functional, organism-based; outline: as §1
Vero [5] = test: Cytotoxicity against african green monkey Vero cells; assay type: cell-based; details: chlorocebus sabaeus
Outline: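 Cytotoxicity assay with doxorubicin and 5-fluorouracil as positive controls and DMSO as the vehicle (negative) control.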

Vero [6] = test: Cytotoxicity against african green monkey Vero cells at 56.42 uM; assay type: cell-based; details: chlorocebus sabaeus
Candida albicans = test: Antifungal activity against Candida albicans B311 ATCC 90028 by antimicrobial susceptibility test; assay type: functional, organism-based; outline: as §1

Structure (SMILES)	Activity (Staphylococcus aureus [1])	IC50 (Plasmodium falciparum [2]) [µM]	Activity (Staphylococcus aureus [3])	IC50 (Plasmodium falciparum [4]) [µM]	Activity (Cryptococcus neoformans)	Activity (Vero [5])	Activity (Vero [6])	Activity (Plasmodium falciparum [2])	Activity (Plasmodium falciparum [4])	Activity (Candida albicans)
COc1c(O)ccc2c1cnc1c3cc4c(cc3ccc21)OCO4 [DECARINE]	Active	0.88	Active	1.44	Active	Not Active	Active			
CC(C)(O)[C@@H]1Cc2cc3ccc(=O)oc3cc2O1	inactive		inactive		inactive			inactive	inactive	inactive
COc1ccc([C@@H](CNC(=O)/C=C/c2ccccc2)OC(=O)/C=C/c2ccccc2)cc1OC [SYNCARPAMIDE]		3.06		2.04		Not Active				
